This sample holds only a part of the variants without activity.

Sequences and labels used below:
B1: tRNA (parent)
chain: GUUCCGUUGGCGUAAUGGUAACGCGUCUCCCUCCUAAGGAGAAGACUGCGGGUUCGAGUCCCGUACGGAACG

In the data set the parent is B1. Kind of data set: yeast fitness relative to wild type (ratio to wild type); higher = fitter; tRNA-Arg(CCU), competitive growth, 37 C, YPD. A digest of the protocol:
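For this measurement, the tRNA-Arg(CCU) gene was varied by chemical synthesis at a 3% per-site mutation rate across 69 sites, and each variant was placed at the native genomic locus in Saccharomyces cerevisiae. The pooled strains went through a 24-hour competition in YPD at 37°C in six parallel replicates, with amplicons from start and end populations read by 100-nucleotide paired-end sequencing. Darwinian fitness relative to wild type followed from the change in each genotype's frequency. Genotypes needed ≥ 100 starting reads, and estimates < 0.5 were set to 0.5.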
For the variant U3G C60G, the yeast fitness turned out to be 0.577.
Regarding G10A C27A A36U A37U G48C C61G A69U, the yeast fitness came out at 0.576.
Take G17U G25A G50A G63C: the yeast fitness is not above 0.5.
As to C4A C31A U32A, the yeast fitness was not above 0.5.
The value for C29U A65G was 0.934.
In the case of U28C C55A C61U G68A A70G it was not above 0.5.
In the case of C24U C31A C34A G56C it was not above 0.5; in that of G6A C24G U35A G48C, 0.54.
For the variant C27G C55A A70U, the yeast fitness is not above 0.5.
Consider U13G U32A G48C G51A C61U A69G, for which the yeast fitness was not above 0.5.
The value for G6C U8C C22U was 0.526; that for G52C U54C was 0.608; that for G12A G23C C55G A69C was 0.561.
In the case of C24A C31A G63U U64G it was not above 0.5; in that of C4U G17A C22U, not above 0.5; in that of C27A C49A, 0.749.
In the case of G23A A36G A69C, the yeast fitness was determined as 0.708.
Consider U54C A65G, for which the yeast fitness came out at 0.97.
With U16C A40U A70U, the yeast fitness amounted to 0.683.
In the case of C30U C34G C46U it was not above 0.5; in that of C5G A43G, 0.746; in that of G12C A21G U26C C31U, not above 0.5.
Take C22A C33G A37G: the yeast fitness was not above 0.5.
Take U32A G50A: the yeast fitness was found to be 0.783.
In the case of U16A A45U it was 1; in that of A14G G25A A40U C49U C60A G63A, not above 0.5; in that of U7G C34A G44C G51A, not above 0.5.
The value for U2C A40G C61A was not above 0.5.
Take C5U G17A C33A C49U C66U: the yeast fitness was not above 0.5.
Consider G56C A57U, for which the yeast fitness came out at 0.562.
The value for U8C U28C was 0.834.
Turning to U8C C27A A36U A37U, the yeast fitness is not above 0.5.
In the case of C5G A15G C24G U32A C34G C66U it was not above 0.5; in that of U35A A36G, 0.65; in that of U19C A65U G68A, 0.534.
In the case of A43U C49G G63A A69C it was not above 0.5; in that of U2C G12A A15G C66U, 0.577.
For the variant C4G A14U C24G C31G C61G, the yeast fitness was not above 0.5.
Turning to U13A A21C G44A, the yeast fitness was not above 0.5.
Turning to U3C G63C U64C, the yeast fitness was 0.631.
On to U7A G9C G17C C61U G68C, for which the yeast fitness is not above 0.5.
The value for C4G C22G C33U A36C A40U was 0.663; that for C27U A36C G39C G48C G63U was 0.547; that for G50C G51C G56A was 0.602.
The value for U26C U32A C34U G38C G51A A57C C66U was 0.66; that for C4A G6A A45U G58A A65G was not above 0.5; that for A15G U16A was 0.919.
In the case of A20U A36C it was 0.627; in that of U13C U47A C62U, 0.596.
As for C4A C31G G51C C66A, the yeast fitness was not above 0.5.
The value for G52A C55U was 0.561.
Turning to A21G U59G U64C A65U, the yeast fitness came to 0.586.
With C24U G39A A70C, the yeast fitness was 0.668.
With C4U C62U, the yeast fitness stood at 0.992.
On to A14U C22U G25A C55G C60U, for which the yeast fitness is not above 0.5.
For the variant C5A C31U G58C U64C A70G, the yeast fitness came out at 0.576.
In the case of U2G A45U C66U G67A it was not above 0.5; in that of C5A C34G U53A, not above 0.5.
With G10C A14U U19A C22U C66U, the yeast fitness was not above 0.5.
In the case of A15U C30G G38A U54C it was 0.553; in that of A14G C30A A45G C60G, 0.668; in that of G38C C62A, 0.624.
Consider U3A G12C U19C, for which the yeast fitness is not above 0.5.
With C11U G67C, the yeast fitness was 0.792.
U13A U28C C60A: the yeast fitness came to 0.551.
With U2C C30G C33A A65C, the yeast fitness is not above 0.5.
Regarding A21U U54C C55G C60A C61G C66G, the yeast fitness is not above 0.5.
Take C5A U16A G17A A42C: the yeast fitness was not above 0.5.
As for A21U C46U, the yeast fitness was determined as 0.86.
Regarding G44A G68U, the yeast fitness came out at 0.696.
Take C4U C11A A37C C49U C60G A70C: the yeast fitness was not above 0.5.
Consider A43G G58A, for which the yeast fitness came out at 0.969.
Turning to G12A A43U A45C G67C G68U, the yeast fitness is not above 0.5.
Turning to U28A C46G G56A, the yeast fitness amounted to 0.676.
The value for G23A G25C C46G G48A C66A was not above 0.5.
As for U19C A37G G44C G58A A65G, the yeast fitness stood at 0.63.
As to C33A G38A A40C A43G G51C C61G, the yeast fitness is not above 0.5.
In the case of G9U A14C C24U U35C C46G G52A C61A it was not above 0.5; in that of U16A G63C, 0.676.
In the case of G10A U47A A65C it was not above 0.5; in that of C24G C66U, 0.533.
In the case of G10C G12A A45C, the yeast fitness was determined as 0.539.
The value for A14U G52C C66U was not above 0.5; that for C11U C30U C55G was 0.541; that for A14U A21U A69C was 0.566.
In the case of C61G it was 0.688; in that of A15C G23C A65G, not above 0.5; in that of A14U A21C G41A A45G, not above 0.5.
The value for U2G C24G A36G A42C C61U C62G was not above 0.5.
Consider C31G A42U G58C, for which the yeast fitness was 0.538.
Take C22G C29G G51C: the yeast fitness is not above 0.5.
In the case of C29G C34G C46A U53A C61U it was 0.544.
As for C11U G58A A65G, the yeast fitness is 0.777.
Regarding G52C A69C, the yeast fitness stood at 0.687.
In the case of C11A U47C C62A it was not above 0.5; in that of C4G A57U U59G, not above 0.5; in that of A14C C27A G39A C55U A70G, not above 0.5.
G9U: the yeast fitness amounted to 0.955.
The value for U2C A42C U54A G67C A69U was not above 0.5.
On to U3A C24U A40U G50C A70U, for which the yeast fitness is not above 0.5.
The value for U3G G9C A20G C29A G67U was not above 0.5; that for U2C U54C was 0.873; that for U7G C22G A43U U47A G51A was 0.664.
For the variant C24U A43C C60A, the yeast fitness is not above 0.5.
In the case of U8G A14G G18A U47A C62G it was not above 0.5; in that of C5G C30U C34U A37U G68C, not above 0.5; in that of U16C A69C, 0.889.
With A15G C27U C62G, the yeast fitness amounted to 0.627.
In the case of C4U C5G C60G it was not above 0.5; in that of A20G C55A, 0.585; in that of A21U C33U A57U U59C, 0.639.
The value for G9C C22G C61A was 0.611; that for G10A A15C was 0.613; that for U3A G6A was 0.981.
Take A40C A42C A70U: the yeast fitness was determined as 0.549.
Take C30U A36U A37G G48A A70G: the yeast fitness is not above 0.5.
In the case of G12A U19C C31G it was not above 0.5.
Consider C5A G12A C33G A57U, for which the yeast fitness was not above 0.5.
The value for U16C C49U A69U was 0.555.
The value for U8C G9A G10A G23C C29U A36C C49G A70U was 0.534; that for G12C A37U G44C was 0.538; that for G12A A70C was 0.936.
In the case of G17A C27G G39C it was not above 0.5; in that of C5G C29A, 0.604.
For C5G G23C G48A G67A, the yeast fitness came to 0.567.
For the variant G18C U32G A57C C62U, the yeast fitness was not above 0.5.
The value for C11U C22G A65G was 0.731; that for C33G A36U G44A U59C was 0.611.
In the case of A37G C46U C55U, the yeast fitness was not above 0.5.
The value for C11A U19G A36G U53C U54C A69C was not above 0.5.
In the case of G9C C60G it was 0.53; in that of C5A A14G C24A A43G G63U, not above 0.5; in that of A14G C31G G58A, not above 0.5.
With G10A A15C C34A C49U C61G, the yeast fitness was 0.603.
With C4U C11U A45G, the yeast fitness is 0.687.
With C5U C33U A45C C46G A69U, the yeast fitness was not above 0.5.
The value for C5A A20U C31G C49G was not above 0.5; that for A14G U35A A42U C46G G56A was 0.524.
In the case of U8C G18A U35C U47C G50C it was not above 0.5.
The value for U7C C11G U32G C61U was 0.59.
For G23A C30G C33G A36U C46G C55G, the yeast fitness came out at 0.589.
The value for U13A C22G C24A G39C A43C G44C U47C C61U was not above 0.5; that for G6C A37C G51A U53C was not above 0.5.
With G10A U54A, the yeast fitness was 0.698.
With A21G C27A A37U C46U C66U, the yeast fitness was not above 0.5.
The value for U3C C30U C33G was not above 0.5; that for G9C U28C A37C C46G was 0.768; that for C49U C62G G68C was 0.536.
As for C34U C61G C66U, the yeast fitness worked out at 0.595.
As to U7A G17C C24G C29A, the yeast fitness is not above 0.5.
The value for G51C U54C A57G was not above 0.5; that for C11U G12A C66U was 0.587; that for C33G G38A G41A was not above 0.5.
In the case of C4A A14U A20C U28G C66U, the yeast fitness amounted to 0.557.
In the case of U8A G10C G12C C34G C61G, the yeast fitness is not above 0.5.
In the case of C5U A21U C30G C33U C66A it was not above 0.5; in that of A15U U32C A42C, 0.596; in that of C4U U54A, 0.627.
As to C5G G9C C30G C66U, the yeast fitness was not above 0.5.
In the case of C11U C22U C29G C34U G48C A57G it was not above 0.5.
The value for G6C U26C G68A was 0.537; that for U2C U26A was 0.918; that for U3A C5A C29A G68A was not above 0.5.
For the variant U19G A43C C49U U53C C55G, the yeast fitness is not above 0.5.
In the case of A21C A45U U47A U53A it was not above 0.5; in that of U7G U26C A43G C49U, not above 0.5; in that of C27U U64C C66A, not above 0.5.

These data come from the RNAGym collection of RNA variant scans (doi:10.1126/science.aae0568).
